Measured values from the RNAGym collection of RNA variant scans (doi:10.1126/science.aae0568).
Variants at the floor of the assay were thinned out.

B1: tRNA (parent)
chain: GUUCCGUUGGCGUAAUGGUAACGCGUCUCCCUCCUAAGGAGAAGACUGCGGGUUCGAGUCCCGUACGGAACG

Variants of: B1
Test: yeast fitness relative to wild type (ratio to wild type); higher = fitter; tRNA-Arg(CCU), competitive growth, 37 C, YPD
How it was run: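 For this measurement, the tRNA-Arg(CCU) gene was varied by chemical synthesis at a 3% per-site mutation rate across 69 sites, and each variant was placed at the native genomic locus in Saccharomyces cerevisiae. The pooled strains went through a 24-hour competition in YPD at 37°C in six parallel replicates, with amplicons from start and end populations read by 100-nucleotide paired-end sequencing. Darwinian fitness relative to wild type followed from the change in each genotype's frequency. Genotypes needed ≥ 100 starting reads, and estimates < 0.5 were set to 0.5.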
GUUUCGUUGACGUAAUGGUAACGUGUCUCCCUCCUAAGGAGAAGACUGCGGGUUCGAGUCCCGUACGGUACG showed a yeast fitness of 0.838. With GUUCCGUAGGCGUAAUGGUAACGCGUCUCCCUCCUAAGGAGAACACUGCGGGUUCGAGUCCCGUAUGGAACG the yeast fitness was no more than 0.5. In the case of GUUCCGUUGGCGUAAUGGUAAGGCGUCUGCCUCCUAAGGAGAACACUGCGGGUUCAGGUCCCGUACUGACCG, the yeast fitness is reported as no more than 0.5. GUUCGGUUGGCCUAAUGGUAACGCGUCUCCCUCCUAAGGAGAAGACUGCGGGUUCGAGUCCCGUACGGAACG showed a yeast fitness of 0.816. Variant GCUCCGAUGGCGUAAUGGUAACGCGUCUCCAUCCUAAGGAGAAGACUGCGGGUUCGAGUCCCGUAGGGAACG has a yeast fitness of no more than 0.5. For GUUCCGUUGGCGUAAUGGUAACGCGUCUCCCUGCUAAGGAGAAGACUGCGGGUUCCAGUCCCGUACGGAUCG, the yeast fitness was 0.727. For GUUCCGUUAGCGUAAUGGUAACGCGUCUCCCUCCUCAAGAGAAGACUGCGGGUUCGAGUCCCGUACGGAACG, the yeast fitness was no more than 0.5. Variant GUUCCGUUGGAGUAAUGGUAACGCGUCUCUCUCCUAAGGAGAAGACUGCGGGUUCGAGUCCCGUACGGAACG has a yeast fitness of 0.598. GUUCAGUUGGCGUAAUGGUAACGCGUCUCCCUCCGAAGGAGAAGACUGCGGGUUCGAGUCCCGUACGCAACG showed a yeast fitness of no more than 0.5. With GUUCCGUUGGCGUAAUGGUAACGCGUCUCCAUCCUAAGGAGAAGACUGCGGGUUCGAGUCCCGUACGGAUCG the yeast fitness was 0.927. With GUUUCGUUGGCGUAAUGGUAACGUGUCUCCCUCCUAAGGAGAGGACUGCGCGUCCGAGUCCCGUACGGAACG the yeast fitness was no more than 0.5. GUUCCGUUGCAGUAAUGGUAACGCGUCUCCCUCCUAAGGAGAAGACUGCGGGUUCGAGUCCCGUACGGAACG gave a yeast fitness of 0.6. For GUUCCGUUGGCGAAAUGGUAACGCGUCUCCCUCCUAAGGAGAAGACUGCGGGUUCAAGUCGCGUACGGAGCG, the yeast fitness was no more than 0.5. With GUUCCGUUGGCGUAAUGGUAAUGCGUCUCCCUCCUAAGGAGAAGACUGCAGGUUCGAGUCCCGUACGGAACG the yeast fitness was 0.875. For GUUUCGUUGGCGUAAUGGUAACGCGUCUCCCUCCUAAGGAGAAGACUGCGGGUUCGAGUGCCGUACGGAACG, the yeast fitness was 0.671. GUUCCGUUGGCGUAAUGGUAACGCGUCUCCCUCCUAAAGAGAAGACUGCGGGUUCGAGUCCCGUAAGGAACG showed a yeast fitness of 0.72. Work on GUUCCGUUGGGGUAAUGGUGACGCGUCUCCCUCCUAAGGAGAAGACUGCGGGCUCGAGUCCCGUACGGAACG yielded a yeast fitness of no more than 0.5. GUUCCGUUGGCGUAAUGGUAACGCGUCUCCCUCCUAAGGAGAAGACUGCGGGUUUGAGUCCCGUGCGGAACG gave a yeast fitness of 0.623. GUUCCGUUGGCGUAAUAGUAACGCGUCUCCCUCCUAAGGAGAAGACUGCGGGUUCGAGUCCCGUAUGGAACG showed a yeast fitness of 0.725. GUUCCGAUGGCGUACUGGUAACCCGUUUCCCUCCUAAGGAGAAGACUGCGGGUUCAAGUCACGUACGGAACG showed a yeast fitness of 0.602. Variant GUUCCGUUGGCGUAAUAGUAACGCGUCUCCCUCCUAAGGAGAAGAAUGCGGGUUCGAGUCGCGUACGGGACG has a yeast fitness of no more than 0.5. For GUUCCGUUGGAGUAAUGGUAACGCGUCUCCCUCCUCAGGAGAAGACUGCGGGUUCCAGUCCCGUACGGAACG, the yeast fitness was 0.614. In the case of GUCCCGUUGCCGUAAUGGUAACGCGUCUCUCUCCUAAGGAGAAGACUGCGGGUACGAGUCCCGUACGGAACG, the yeast fitness is reported as no more than 0.5. GUCCCGUUGGCGUAAUGGUAAGGCGUCUCCCUCCUAAGGAGAAGACUGCGGGUUCGAGUCCCGUACGGUACG gave a yeast fitness of 0.667. Work on GUUCCGUUGGCGUAAUGGUAUCGCGUCUCCCACCUAAGGAGAAGACUGCGGGUUCGAGUCCCGUACGGAACG yielded a yeast fitness of 0.643. In the case of GUUCCGUUGGUGUUAUGGUAACGGGUCUCCCUCCUAAGGAGGAGACUGCGGGUUCGAGUCCCGUACGGAACG, the yeast fitness is reported as 0.54. Work on GUUCCGUUGGCGUAAUGGUCACGCGUCUCCCUCCUAAGGAGAUGACUGCGGGUUCGAGUCCCGUACGGAACG yielded a yeast fitness of 0.829. With GUUCCGUUGGCGUAAUGGUAACGCGCCCCCCUCCUCAGGAGAAGACUGCGGGUUCGAGUCCCGUACGGAACG the yeast fitness was no more than 0.5. With GUUACGUUGGCGUAAUGGUCACGCGUCUCCCUCCUAAGGAGAAGACUGCGGGUUCGAGUCCCGUACGAAACG the yeast fitness was no more than 0.5. Work on GUUGCGUUAGCGUGAUGGUAACGCCUCUCCCUCCUAAGGAGAAGACUGCGGGUUCGCGUCCCGAACGGAACG yielded a yeast fitness of no more than 0.5. In the case of GUUCCGUUGGCGUAAUGGUAACGUGUCUUCCUCCUUAGGAGAAGACUGCGGGUUCGAGUCCCGUACGGACCG, the yeast fitness is reported as no more than 0.5. With GUUCCGUUGGCGUAAAGGUAACGCGUCUCCCUCCUAAGGAGAAGACUGCGGGUUCGCGUCCCGUACGGAACG the yeast fitness was 0.668. For GUUCCGUUGGCGUAAUGGUAACGCGUCUCCCUCCUAUGGAGAAGACUGCGGGUUCGAGUCCUGUACGGAACG, the yeast fitness was 0.859. GUUCCGUUGGCGUAAUGGUAACGCGUCUCCCUCCUACGGAGAAGACUGUGAGUUCGAGUCCCGUACGGAACG showed a yeast fitness of no more than 0.5. GUUCCGUUGGCGUAAUGGUAACGCCUCUCCCUCCUAAGGAGAAGACUGCGGGUUCGAGUCCGGUAGUGAACG gave a yeast fitness of no more than 0.5. Work on GUUCCGUUGGCGUAAUGGUAACGCGUCUCCCUCCUAAGGAGAAGACUGCGGGUUCGAGUCCCAUACUGAACG yielded a yeast fitness of 0.686. GUUUCGUUGGCGUAAUGGUAACGCGUCUCCCUCCUAAGGAGAAGUCUGCGGGUUCGAGUCCCGUACGGAACG showed a yeast fitness of 0.968. Work on GUUCCGUUGGCGUAAUGGUAAAGCGUCUCCCUCCUAAGGAGAAGAUUGGGGGUUCGAGUCCCGUACGGAACG yielded a yeast fitness of 0.527.
